Results reported in the EternaBench riboswitch data.

Test system: MS2 coat protein
Assay: apparent Kd, MS2 coat protein; higher = weaker binding; RNA-MaP array; FMN 200 µM where present
In short: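 The apparent Kd comes from binding curves fitted cluster by cluster, filtered, and summarised as a median. Those curves followed SNAP-549-labelled MS2 coat protein from 0.7 or 1.5 nM, doubling to 3 µM, on Illumina sequencing-chip clusters where stalled E. coli RNA polymerase had transcribed the designs, without and then with constant ligand. The buffer was 100 mM Tris-HCl pH 7.5, 80 mM KCl, 4 mM MgCl2, BSA, DTT, yeast tRNA and Tween-20, and green signal was normalised to red-channel RNA signal and control-cluster median Fmax.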

[1] = designed as: OFF switch for flavin mononucleotide, no ligand
[2] = ligand present: flavin mononucleotide, designed as: OFF switch for flavin mononucleotide
[3] = designed as: ON switch for flavin mononucleotide, no ligand
[4] = ligand present: flavin mononucleotide, designed as: ON switch for flavin mononucleotide

Row | Sequence | apparent Kd [1] | apparent Kd [2] | apparent Kd [3] | apparent Kd [4]
1 | AUGCAACAUGAGGAUCACCCAUGUGAGGAUAUCGUAUACUACUGUUGCAAUACUUAGACGAGAAGGCACACCGU | 166 nM | 174 nM |  | 
2 | AUGCCCGGAGGAUAUACACUAAAAGUCCGGUGCUAGGGUAGACAUGAGGAUCACCCAUGUAGAAGGCCGAGGCA | 53.2 nM | 101 nM |  | 
3 | AUGCCUUAUGUAGGAUAUGCAUAGAGUUGCUAUGCAGAAGGACAUGAGGAUCACCCAUGUAUGUAUACCUUACAUAUCUGGCAU | 8.34 nM | 30.8 nM |  | 
4 | AUGCGGUCAGGAUAUGCAUGGCGGGACUUGCGUCGUGGCGUGGAGAAGGGACAUGAGGAUCACCCAUGUGGCGA | 77.3 nM | 82.6 nM |  | 
5 | AUGCUAGUGUGAGGAUAUACAUGAGGAUCACCCAUGUGUCCGAAGAACGGGACAUGACGUUCGUCGUAGAAGGUACAUUAGCAU | 18.7 nM | 46.8 nM |  | 
6 | AUGCUUCACACAGGAUAUUACAACAUGAGGAUCACCCAUGUACAUGACAUGACGAUCACGCAUGUUAAGAAGGGUGUGAAGCAU | 587 nM | 449 nM |  | 
7 | AUGUGGUGCGUAGGAUAUCAUUGAAGAAAACCCUGAGAAGGACGUGAGGACAUGAGGAUCACCCAUGUGGAUCACCCAUGUCAU | 315 nM | 282 nM |  | 
8 | AUUAAUAAGUAGAAGGACGGAGAGUAUGAAGUCGUAGGAUAUACAAUAGACAUGAGGAUCACCCAUGUAUGUUGGGUGUGAAUG | 376 nM | 254 nM |  | 
9 | AUUACAUGAGGAUCACCCAUGUACAGCACGUUUCAAUACAGUGAGGAUAUACGAAAUGUAGGAACGUAGAAGGCACUGGGUGCA |  |  | 265 nM | 68.1 nM
10 | AUUACCAGAGGAUAUGCGAGGGUGUACCUCCCACAGCGAAAACAUGAGGAUCACCCAUGUAGAAGGCUGAACAU | 56.7 nM | 46.3 nM |  | 
11 | AUUAUAAAGGUAGGAUAUAGUAUUAUAAUUAAAUUAGAAGGAUCUCACAUGAGGAUCACCCAUGUAAGAGGAUCACCCAUGUAU | 9.64 nM | 9.62 nM |  | 
12 | AUUAUAAAGUCAGGAUAUCGGUUUAUAAUAUUACGAGAAGGGACAUGAGGAUCACCCAUGUAUUAACACUACUAUGUCAACUAA | 46.6 nM | 43.4 nM |  | 
13 | AUUAUACAUGAGGAUCACCCAUGUAAUUAAUCUAGUAAGAUCUAGGAUAUCAGCUCGUUUAGAGCUGAGAAGGAGAUCACAUGU |  |  | 53.5 nM | 21 nM
14 | AUUAUAUUAGGAUAUUCGCUGUGGUACAUGAGGAUCACCCAUGUAUCUGCUUGUAUCAACGAAGAAGGAAUGUGUA | 15.5 nM | 16.8 nM |  | 
15 | AUUAUGCAGCAGGAUAUCGAUCCGCAGUAUGAUCGAGAAGGGCUGACAUGAGGAUCACCCAUGUGCGUCCUAGG | 43.6 nM | 155 nM |  | 
16 | AUUAUUUUCGAAGGAUAUGGAUACAUGAGGAUCACCCAUGUAUAAAAUGUGAUCAAUUAUAUGAUCCAGAAGGUCGUUGUUUAU | 80.8 nM | 257 nM |  | 
17 | AUUGAGCUAGGAUAUACAUGAGGAUCACCCAUGUAGCAAAAUAGCUAUACAUGAUCGGGUAGAAGGAGCGCGAG | 13.6 nM | 20.5 nM |  | 
18 | AUUGCCUUUGUCAGGAUAUCUGAGGUCGAAAGUGAAGAGAAGGGACAUGAGGAUCACCCAUGUAGUGGUACGCA | 144 nM | 431 nM |  | 
19 | AUUGUGUGAGGAUAUUAAUAGUAAAUGAAUAGAAUUGUGAUUGAGAAGGCACAUGAGGAUCACCCAUGUUCCUU | 19 nM | 17.4 nM |  | 
20 | AUUGUUCGAGAGAAGGGAACAUGAGGAUCACCCAUGUUACCUCACCCGGUGACGGAACUCCAAGUUCAGGAUAUCUCGAGCGAU | 7.64 nM | 16 nM |  | 
21 | AUUUAGUGCGAGAAGGCGUGGUCACAUGAGGAUCACCCAUGUCAGUACACGAGGAUAUCGAUUCGCUGUGUAAACACAAGCGAC |  |  | 80.7 nM | 6.67 nM

Row | Sequence | apparent Kd [1] | apparent Kd [2] | apparent Kd [3] | apparent Kd [4]
22 | AUUUCGUUAGCAGGAUAUGGACAGGCCUGUCCGUAUUGAGUCAGUAACAUGAGGAUCACCCAUGUCCAGAAGGGCUCGAAGUUA | 8.15 nM | 15.8 nM |  | 
23 | AUUUUACAUGAGGAUCACCCAUGUUUUGGCGGGUCAGGAUAUAGAUCGGAUGAGUUCUGUCUAGAAGGGACAUGUU |  |  | 49.7 nM | 29.6 nM
24 | AUUUUACAUGAGGAUCACCCAUGUUUUGGUGGAUCAGGAUAUAAAUUGAAUGAGUUUUAGUUAGAAGGGAUAUUUA |  |  | 67.2 nM | 99 nM
25 | AUUUUGUCAGGAUAUGAUUAGUAGGACGAGAGUGCUACUACUUAGAAGGGACAUGAGGAUCACCCAUGUAUUCC | 17.8 nM | 22.2 nM |  | 
26 | CAAAGGUGAGGAUAUGCAUAACUAUGACGAAAGUCAUAAACACAUGAGGAUCACCCAUGUAGAAGGCACCACAA | 23.9 nM | 18.3 nM |  | 
27 | CAACCGUUGCAGAAGGUUAAAUAAUUUCUCAUCUUGUUUACAUGAGGAUCACCCAUGUAUUUGUUGAAGGAUAUGCAAGUGUUG | 8.58 nM | 8.21 nM |  | 
28 | CAAGGCGGUGAAGGAUAUACACGGGCGUUGCCAAACAUGAGGAUCACCCAUGUAGAAGGUCACCCUGAGAAGGCUUUAUGCCUA | 411 nM | 42.2 nM |  | 
29 | CAAUAAGACACAGGAUAUCCAGACAGGGAAGAUGGAGAAGGGUGAUCAGAAAAGACAUGAGGAUCACCCAUGUCUCGUGCGAUG |  |  | 631 nM | 282 nM
30 | CAAUCUCAGAUAGGAUAUAUAGGAUAACUUAAGACCUAACAUGAGGAUCACCCAUGUGAUUAUUCGUAGAAGGAUCAUUGAACU |  |  | 226 nM | 244 nM
31 | CAAUUGGCACAGAAGGGUGACAUGAGGAUCACCCAUGUAGCGUGGCACUUAGGAGGAGCCACGCCACAGGAUAUGUGCGGGCAC |  |  | 76.4 nM | 111 nM
32 | CAAUUUAUUACAGGAUAUACAAUACAAUGAUUAGUAGAAGGGUAUAAUACAUGAGGAUCACCCAUGUCAUGUGUCAUAAUAACC | 35.8 nM | 23.9 nM |  | 
33 | CACCGUUAAGUAGGAUAUCGUACAUGAGGAUCACCCAUGUAAUAAAUGAGAAUUUCGGAUGUAUGCGAGAAGGACUAAAUCGGC | 49.3 nM | 43 nM |  | 
34 | CACCGUUACCGAGGAUAUCGUACAUGAGGAUCACCCAUGUAAUAAAUGAGAAUUUCGGAUGUAUGCGAGAAGGCGGGAAUCGGC | 34.1 nM | 29.8 nM |  | 
35 | CACCGUUAGUGAGGAUAUCUUACAUGAGGAUCACCCAUGUAAUAAAUGAGAAUUUCGGAUGUAUUAGAGAAGGCACAAAUCGGC | 25.1 nM | 24.3 nM |  | 
36 | CACGGAUGAUCAGGAUAUGCUAAAGCAGGCUGACAUGAGGAUCACCCAUGUCCCAGAAACUGUGGGCAGAAGGGAUGUAAUGUU |  |  | 49.8 nM | 12.2 nM
37 | CACGGUGAUGUAGGAUAUACGCUGGAAUACAGCGUAGAAGGACAUGAGGAUCACCCAUGUAGAGUGUCUCCAAAUAACACCGUG | 43 nM | 293 nM |  | 
38 | CACUCGUGUCUAGGAUAUGAGUGACAAGCGCGAGAUUUUCUCACCGCUAGCUCAGAAGGAGACAUGAGGAUCACCCAUGUAAGG | 165 nM | 20.3 nM |  | 
39 | CAGAAGUCAGGAUAUCCAUGGCGGCACUUGCGUGGUGGCGUGGAGAAGGGACAUGAGGAUCACCCAUGUAAAGG | 171 nM | 237 nM |  | 
40 | CAGCAAAAGUAGAAGGCAGUACUGAUUCAGUACUGAGGAUAUACAUGAGGAUCACCCAUGUGUUCCAGCUGAAUAAUAAAAUAA | 8.89 nM | 116 nM |  | 
41 | CAGCAAUGUGAGAAGGCUGCUCCGAUAAGGAGCAGAGGAUAUUACAUGAGGAUCACCCAUGUAUGAACCAAUAGCUGAAAUAAA | 6.01 nM | 28.3 nM |  | 
42 | CAGCAUCAUGUAGGAUAUGCGUGGCGAAGCUAUGCAGAAGGACAUGAGGAUCACCCAUGUCUUAGCUAGCGUACUAGCUUGCUG | 7.5 nM | 21.4 nM |  | 
